Screens from PubChem BioAssay.
ADAM10 inh = inhibits human ADAM10. AID 720582. O14672. 0.62% of 370,000 active. inhibition, % at 7 µM. recombinant ADAM10, EDANS/DABCYL FRET peptide cleavage, 3 h;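 active = inhibition above a per-campaign cutoff equal to the mean of compounds falling between control-based bounds plus 3 SD, cut at about 20% in these data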
MPTP block = inhibitors of mitochondrial permeability transition pore; 1.4% of 360,000 active; isolated mouse mitochondria, Ca2+ swelling absorbance, 30 min; inhibition, % at 10 µM; AID 602449;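 active = inhibition of 50% or more, scaled per plate between neutral and stimulator controls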
NR3A LBD binder = modulates the human NR3A ligand-binding domain | 2.5% of 340,000 active | NR3A LBD differential scanning fluorimetry, Tm shift; 0% = protein alone, 100% = glycine-bound protein | Tm shift relative to glycine control, % at 25 µM | AID 1259313;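 active = melting temperature shift of at least 10% of the positive control shift, at one fixed dose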
MT1-MMP act inh = inhibitors of human MT1-MMP activation; P50281; HT1080 RFP-PRO-GFP cells, GFP/RFP ratio fluorescence, overnight; percent of plate control window, DMSO zero; GFP/RFP ratio change, % at 20 µM; 0.061% of 360,000 active; AID 651647;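 active = GFP/RFP ratio change of at least 30% with cell ATP level not reduced by more than half and red fluorescence within 50% of control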
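Assay system: HT1080 RFP-PRO-GFP cells. Benchmarks: DMSO vehicle wells and RFP-L50D-GFP reporter cell wells. Times: overnight cell settling, then overnight compound exposure, 37 °C, 5% CO2. Compound: 20 µM single dose, 1% DMSO. Read-out basis: GFP/RFP fluorescence ratio.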
ADAM17 inh = inhibits human ADAM17; P78536; recombinant ADAM17, EDANS/DABCYL FRET peptide cleavage; inhibition, % at 6.95 µM; 0.83% of 370,000 active;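 active = inhibition above the mean of compounds lying between control limits plus 3 SD, set per campaign, cut at about 8.5% in these data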
Target sequence (P78536 215-824 limits assumed): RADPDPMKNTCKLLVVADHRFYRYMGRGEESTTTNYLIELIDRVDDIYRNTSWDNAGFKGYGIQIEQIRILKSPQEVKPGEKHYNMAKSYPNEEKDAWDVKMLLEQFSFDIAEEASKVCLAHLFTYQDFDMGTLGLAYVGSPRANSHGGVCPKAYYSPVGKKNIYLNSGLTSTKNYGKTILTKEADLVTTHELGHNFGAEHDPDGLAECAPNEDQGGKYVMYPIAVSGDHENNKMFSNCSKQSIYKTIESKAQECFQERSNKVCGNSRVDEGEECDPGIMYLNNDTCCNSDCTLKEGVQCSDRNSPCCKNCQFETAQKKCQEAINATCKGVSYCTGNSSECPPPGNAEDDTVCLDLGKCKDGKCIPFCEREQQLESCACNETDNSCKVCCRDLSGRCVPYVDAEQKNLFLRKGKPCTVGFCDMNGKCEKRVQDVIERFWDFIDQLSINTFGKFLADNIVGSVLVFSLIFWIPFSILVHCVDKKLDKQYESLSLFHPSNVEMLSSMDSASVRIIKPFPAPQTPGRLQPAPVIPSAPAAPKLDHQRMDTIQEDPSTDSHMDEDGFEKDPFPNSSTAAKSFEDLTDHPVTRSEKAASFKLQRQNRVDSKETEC
SKN-1 block = inhibitors of C. elegans SKN-1. inhibition, % at 21.8 µM. C. elegans VP596 Pgst-4::GFP/RFP ratio, acrylamide-induced, 24 h. 0.49% of 360,000 active. AID 624304;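 active = interference check ratio from 0.5 to 1.5 plus GFP to RFP signal ratio inhibition reaching or exceeding a fixed threshold, cut at about 30% in these data, passing the limit was not always enough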
A number is an active result; 0 = inactive; - = not tested or not shown. An excerpt weighted towards active compounds, which were near 4.7% of everything screened.

SMILES	ADAM10 inh	MPTP block	NR3A LBD binder	MT1-MMP act inh	ADAM17 inh	SKN-1 block
COc1ccc(NC(=O)CN2CCN(c3nc(-c4cccc(OC)c4)cs3)CC2)cc1	20	0	0	0	0	0
CC(C)CN(C(=O)c1cc(=O)[nH]c2ccccc12)c1c(N)n(Cc2ccccc2)c(=O)[nH]c1=O	0	0	11	0	0	0
COc1ccc(OC)c(CNC(=O)C2CCCN(c3ncnc4c3nc3n4CCCCC3)C2)c1 (centres undefined)	0	0	0	0	0	0
Cc1ccc2nc(-c3ccc(NC(=S)NC(=O)CC(C)C)cc3)sc2c1	0	0	0	0	0	0
O=c1c2ccccc2nc(COc2ccccc2)n1/N=C/c1ccc(O)cc1O	0	0	0	0	0	0
O=C(NCCNC(=O)c1cc(OCC(F)(F)F)ccc1OCC(F)(F)F)Nc1ccc(Cl)cc1	0	-	0	-	0	-
Cc1cccc(OC2(c3ccccc3)OC(=O)c3ccccc32)c1C (centres undefined)	0	0	0	0	0	0
CCN(CC)CCNC(=O)c1ccc2c(c1NCCO)C(=O)c1ccccc1C2=O	0	0	0	0	0	42
CC1=Nc2ccccc2/C1=C\c1nc(-c2ccc(F)cc2)oc1O	0	0	30.2	0	0	0
O=c1c2ccccc2nc(COc2ccccc2)n1/N=C/c1c[nH]c2ccccc12	0	0	25.0	0	0	0
C/C(=N\NC1=NCCN1)c1ccc(Cl)cc1	0	0	0	0	0	0
O=C(Nc1ccc(Oc2ncnc3cc(Cl)ccc23)nc1)c1cccs1	0	0	11	0	0	0
COc1ccc(NC(=O)NNC(=O)COc2ccc3ccccc3c2)cc1OC	0	0	15.9	0	0	0
Oc1ccccc1C=NN=Cc1ccccc1Cl	0	0	13	0	0	0
CC1=NN(c2nc(-c3ccc(C)cc3)cs2)C(=O)C1N=Nc1ccc2ccccc2c1 (centres undefined)	0	0	0	0	0	0
O=C(O)Cc1cc(=O)[nH]n(-c2ccccc2)c1=O	0	0	0	0	0	0
Cc1ccc(CN2CCC(n3nccc3NC(=O)c3ccccc3C)CC2)o1	0	0	0	0	0	36
Clc1cccc2sc(N3CCN(c4ccccc4)CC3)nc12	0	0	18.4	0	0	0
O=C(Nc1ccncc1)Nc1cccc(F)c1	0	0	14.2	0	0	0
O=C1CSC(c2cccnc2)N1CCc1ccccn1 (centres undefined)	0	0	0	0	0	0
O=C(CSCc1c(Cl)cccc1Cl)NN=C1CCCC1	0	0	0	0	0	0
Clc1ccc(-c2csc(Nc3cccnc3)n2)cc1	0	0	15	0	0	0
Cc1ccc(C2CC(C(F)(F)F)n3nc(C(=O)NCc4c(C)nn(C)c4C)c(Cl)c3N2)cc1 (centres undefined)	0	0	0	0	0	46.1
O=C(NCc1ccco1)c1ccc(F)c(S(=O)(=O)N2CCCCC2)c1	0	0	0	0	0	0
O=C(CSc1ccccc1)Nc1ccc(N2CCOCC2)c(F)c1	0	0	0	0	0	0
SMILES	ADAM10 inh	MPTP block	NR3A LBD binder	MT1-MMP act inh	ADAM17 inh	SKN-1 block
CCOc1ccc(-n2c(SCC(=O)Nc3cccc4ccccc34)nnc2-c2ccccc2)cc1	0	-	-	-	0	-
CCOC(=O)C1CCN(S(=O)(=O)c2ccc3c(c2)CC(C)N3C(=O)C2CCC2)CC1 (centres undefined)	0	0	24	0	0	0
O=C(CSc1ccc(Cl)cc1)Nc1cccc(-c2nc3ccccc3[nH]2)c1	0	0	32	0	0	0
CCc1ccc(CN(C)CC(=O)Nc2ccccc2[N+](=O)[O-])cc1	0	0	19.1	0	0	0
COc1ccc(Cl)cc1Nc1nc(N)c2ccccc2n1	0	0	16	0	0	0
CCCSc1nc(N2CCOCC2)c2c(c1C#N)CC(C)(C)SC2	0	0	0	0	0	38.5
O=C(Nc1ccc(F)cc1)Nc1ccccc1F	0	0	0	0	0	0
CC(CCc1ccc(O)cc1)NCCC(c1ccccc1)c1ccccc1 (centres undefined)	0	0	0	0	0	0
C#CCCCN([C@@H](CC(C)C)C(=O)OC)S(=O)(=O)c1ccccc1Br	0	-	-	-	8.6	-
CCCc1cc(C(=O)Nc2cccc(Cl)c2)no1	0	0	12.8	0	0	0
COc1ccc(Nc2nnc(SC(C(=O)Nc3cc(C)ccc3C)c3ccccc3)s2)cc1 (centres undefined)	0	0	17	0	0	0
CC(C)(C)c1cc(C(=O)N/N=C/c2ccco2)n[nH]1	0	0	0	0	0	0
COC(=O)CS(=O)(=O)c1cc(Br)cc2c1N(C(C)=O)CC2	0	0	0	0	0	0
C#CCOCCOCCOCCNc1nc(N2CCN(C(=O)CCCCCCCCCCNC(=O)[C@H](CCCCN)n3cc(C[C@@H](C)CC)nn3)CC2)nc(N2CCN(C(=O)CCCCCCCCCCNC(=O)[C@@H]([C@H](C)O)n3cc(C)nn3)CC2)n1	-	0	11	0	-	0
O=C(O)CN1C(=O)/C(=C\c2cc(Br)ccc2OCc2ccc([N+](=O)[O-])cc2)SC1=S	0	0	0	0	0	0
CCOC(=O)Nc1ccc2c(c1)Nc1ccccc1S2	0	0	12	0	0	0
Cc1ccc(-c2csc(NC(=S)NC(=O)/C=C/c3ccco3)n2)cc1	0	0	17	0	0	0
NS(=O)(=O)c1ccc(NC(=O)/C=C/c2ccc3c(c2)OCO3)cc1	0	0	12	0	0	0
O=C(c1ccc2c(c1)OCO2)N1CCCN(C(=O)c2ccc3c(c2)OCO3)CC1	0	0	0	0	0	0
CC1=CC(C)(C)N(C)C(=O)N1c1ccc(Cl)cc1	0	0	0	0	0	0
CCOCCCn1c(SCC(=O)Nc2oc(C)c3c(C)n[nH]c(=O)c23)nc2ccccc2c1=O	0	0	0	0	0	0
O=C(NC(=S)Nc1cc(Cl)ccc1O)c1cccc(Br)c1	0	0	18	0	0	0
COc1ccc(N(CC(=O)Nc2cc(C)ccc2C)S(=O)(=O)c2c(C)nn(C)c2C)cc1	0	0	0	0	0	0
O=C1CCC([N+](=O)[O-])C(c2cccc(Cl)c2Cl)N1 (centres undefined)	0	0	0	0	0	0
CCOC(=O)COc1ccccc1/C=N\NC(=O)c1cc2c(ccc3ccccc32)o1	0	0	0	0	0	0
